Results on six compounds are retold here after ChEMBL document CHEMBL1800010, “Design, synthesis, and pharmacological activity of nonallergenic pyrazolone-type antipyretic analgesics” (J Med Chem, 2010).

In data set [1] the test system is Rattus norvegicus. The data set is described as follows: Drug excretion in rat urine assessed as norantipyrine formation at 100 mg/kg, po measured after 24 hrs by HPLC analysis. The following applies: in vivo, BLD = below limit of detection.
The test system of data set [2] is Rattus norvegicus. The data set is described as follows: Antinociceptive activity in rat assessed as suppression of carrageenan-induced nociception in right hind paw at 100 mg/kg, po measured after 1 hr. Format: functional, organism-based. Also on record: dose 100 mg/kg. An outline of the steps:
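Randall–Selitto paw pressure test in rats. Hyperalgesia induced by intraplantar injection of 0.1 mL carrageenin (10 mg/mL) into the right hindpaw, with oral dosing immediately afterward. Pressure rose at 16 g/s to squeak or struggle, cutoff 250 g. Baseline was the mean of the last four stable of 6-8 readings. Results given as % of baseline threshold, mean ± SEM, n=4.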

Data set [3] has as its system Rattus norvegicus. The data set is described as follows: Antipyretic activity against IL-1beta-induced hyperthermia in rat assessed as change in rectal temperature at 50 mg/kg, po measured after 2 hrs.
The test system of data set [4] is Rattus norvegicus. The data set is described as follows: Drug excretion in rat urine assessed as hydroxymethylpyrine formation at 100 mg/kg, po measured after 24 hrs by HPLC analysis. Format: ADME, organism-based. The following applies: in vivo. Also noted: dose 100 mg/kg, route oral. Summed up:
(§1)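 Single oral dose of 100 mg/kg to rats, with urine collected for 24 h. 1 mL urine was incubated with β-glucuronidase/sulphatase and Na2S2O5 in 0.1 M acetate, pH 4.5, at 37 °C for 24 h. Phenacetin internal standard added, then chloroform/methanol 9:1 extraction. Analyzed by C18 HPLC (acetate pH 6.6/acetonitrile 85:15, 254 nm) against authentic standards. Mean ± SEM, n=4.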

Data set [5] is filed under the species Rattus norvegicus. The data set is described as follows: Antipyretic activity against IL-1beta-induced hyperthermia in rat assessed as change in rectal temperature measured after 2 hrs. Format: functional, organism-based. Summed up:
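Rats fitted with a guide cannula into the lateral ventricle. Fever induced by icv IL-1β (200 units/rat) in PBS pH 7.5. Compound given orally immediately after IL-1β at 10-100 mg/kg. Rectal temperature read by thermoelectric probe at 7 cm depth, after 3 days of adaptation, at 2 h intervals. ΔT_rec = T − T₀. Mean ± SEM, four rats.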

Data set [6] relates to Liver microsomes. The data set is described as follows: Metabolic stability in rat liver microsomes assessed as norantipyrine formation per mg of protein after 20 mins by HPLC analysis. Format: ADME, Microsome. Summed up:
(§2)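 Rat liver microsomes prepared by 9000g then 105000g centrifugation in 1.15% KCl, protein by Lowry. Incubation: 2 μmol substrate, 10 μmol NADPH, Na2S2O5 and microsomes (2-2.5 mg protein) in 2 mL 0.1 M K/Na phosphate, pH 7.4, 37 °C, 20 min. Stopped with TCA. Metabolites measured by C18 HPLC at 254 nm against authentic standards.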

Data set [7] concerns Rattus norvegicus. The data set is described as follows: Drug excretion in rat urine assessed as norantipyrine formation at 100 mg/kg, po measured after 24 hrs by HPLC analysis. Format: ADME, organism-based. Also noted: dose 100 mg/kg, route oral. The following applies: in vivo. Summed up: as §1
Another data set is filed under the species Cavia porcellus. The data set is described as follows: Antigenicity in guinea pig assessed as erythema in abdomen id measured after 24 hrs by skin reaction assay. The following applies: in vivo, other.
Data set [8] deals with Rattus norvegicus. The data set is described as follows: Antipyretic activity against IL-1beta-induced hyperthermia in rat assessed as change in rectal temperature at 100 mg/kg, po measured after 2 hrs.
Data set [9] concerns Liver microsomes. The data set is described as follows: Metabolic stability in rat liver microsomes assessed as hydroxymethylpyrine formation per mg of protein after 20 mins by HPLC analysis. The format is ADME, Microsome. Summed up: as §2
Background: Microsomes from liver hold many membrane-bound enzymes, among them those of drug oxidation.

Data set [10] is described as follows: Drug excretion in rat urine at 100 mg/kg, po measured after 24 hrs by HPLC analysis. The following applies: read-out: Activity. Format: ADME, organism-based. Also noted: dose 100 mg/kg, route oral. Summed up: as §1
Data set [11] relates to Liver microsomes. The data set is described as follows: Metabolic stability in rat liver microsomes assessed as hydroxyantipyrine formation per mg of protein after 20 mins by HPLC analysis. The format is ADME, Microsome. Summed up:
as §2

The test system of data set [12] is Liver microsomes. The data set is described as follows: Metabolic stability in rat liver microsomes assessed as increase in […] products after 20 mins by HPLC analysis. Format: ADME, Microsome. Summed up:
as §2

In data set [13] the test system is Rattus norvegicus. The data set is described as follows: Drug excretion in rat urine assessed as hydroxyantipyrine formation at 100 mg/kg, po measured after 24 hrs by HPLC analysis. The following applies: in vivo. Also noted: dose 100 mg/kg, route oral. Format: ADME, organism-based. Summed up:
as §1

Data set [14] has as its system Rattus norvegicus. The data set is described as follows: Antinociceptive activity in rat assessed as suppression of carrageenan-induced nociception in right hind paw at 2 mg/kg, po measured after 1 hr. Format: functional, organism-based. Also on record: dose 2 mg/kg. An outline of the steps:
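Rat Randall-Selitto paw pressure test. Hyperalgesia induced by intraplantar injection of 0.1 mL carrageenin (10 mg/mL) into the right hindpaw. Drug given orally immediately after. Pressure applied at 16 g/s with a 250 g cutoff; threshold taken at squeaking/struggling. Baseline is the mean of the last four stable readings. Expressed as % of control threshold; mean ± SEM, n=4 rats.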

Active and inactive are the calls of the source.

With `Cc1cc(=O)n(-c2ccccc2)n1C(C)(C)C`, the Activity entry is “BLD” in the data set with Rattus norvegicus [1]; “BLD” in the data set with Rattus norvegicus [4] (BLD = below limit of detection); “Dose-dependent effect” in the data set filed under Rattus norvegicus [5]; less than 0.1 nmol in the data set with Liver microsomes [6]; “BLD” with Rattus norvegicus [7] (BLD = below limit of detection); “Non-toxic” in the data set listed under Cavia porcellus. Further, the result with Rattus norvegicus [2] and with Rattus norvegicus [3] was Active.
For `Cc1cccc(Nc2ccccc2C(=O)O)c1C`, the outcome with Rattus norvegicus [8] was Active.
In the case of `Cc1cc(=O)n(-c2ccccc2)n1-c1ccccc1`, the Activity result was “BLD” in the data set with Rattus norvegicus [1]; “BLD” with Rattus norvegicus [4] (BLD = below limit of detection); “Dose-dependent effect” in the data set listed under Rattus norvegicus [5]; less than 0.1 nmol with Liver microsomes [6]; “BLD” in the data set with Rattus norvegicus [7] (BLD = below limit of detection); “Non-toxic” in the data set listed under Cavia porcellus. For the same compound, the result in the data set with Rattus norvegicus [2] and in the data set on Rattus norvegicus [3] was Active.
As for `Cc1cc(=O)n(-c2ccccc2)n1C` [ANTIPYRINE], the Activity is 40 nmol in the data set on Liver microsomes [9]; 40 nmol in the data set with Liver microsomes [11]; 2% in the data set with Rattus norvegicus [13]; 2% in the data set on Rattus norvegicus [4]; 27 nmol in the data set on Liver microsomes [6]; 2% in the data set on Rattus norvegicus [7]. Besides, the Activity result in the data set filed under Cavia porcellus is reported as “Toxic”. In addition, the outcome with Rattus norvegicus [8] and in the data set on Rattus norvegicus [2] was Active. The dose excreted at 24 h in data set [10] worked out at 2%. The Stability entry in the data set on Liver microsomes [12] is “Unstable”.
With `COc1ccc2c(c1)c(CC(=O)O)c(C)n2C(=O)c1ccc(Cl)cc1`, the outcome in the data set on Rattus norvegicus [14] was Active.
`Cc1cc(=O)n(-c2ccccc2)n1CC(F)(F)F`: the Activity entry in the data set on Rattus norvegicus [1] is “BLD”; with Rattus norvegicus [4] (BLD = below limit of detection), “BLD”; in the data set filed under Rattus norvegicus [5], “Dose-dependent effect”; in the data set on Liver microsomes [6] it was less than 0.1 nmol; in the data set with Rattus norvegicus [7] (BLD = below limit of detection), “BLD”; in the data set filed under Cavia porcellus, “Non-toxic”. Besides, the result with Rattus norvegicus [2] and in the data set with Rattus norvegicus [3] was Active.
